Results: ChEMBL document CHEMBL4602728, “6-Amino[1,2,5]oxadiazolo[3,4-b]pyrazin-5-ol Derivatives as Efficacious Mitochondrial Uncouplers in STAM Mouse Model of Nonalcoholic Steatohepatitis” (J Med Chem, 2020)
Active and inactive are the calls of the source.

Legend:
[1] = Toxicity in C57BL/6 mouse model of streptozotocin-induced nonalcoholic steatohepatitis assessed as decrease in food consumption per cage at 10 mg/kg/day, po formulated into HFD administered for 21 days measured during compound dosing relative to control; format: organism-based; set-up: scale not given: the % may be the effect or the level left; conditions: in vivo, 504 h
[2] = tested on: Mus musculus; test: (§1) Anti-hepatosteatosis activity in C57BL/6 mouse model of streptozotocin-induced nonalcoholic steatohepatitis assessed as fibrosis score at 10 mg/kg/day, po administered for 21 days formulated into HFD measured post-last dose by Picro-Sirius red staining based histopathological analysis (reference value: 0.91 +/- 0.09 %); format: functional
[3] = Toxicity in C57BL/6 mouse model of streptozotocin-induced nonalcoholic steatohepatitis assessed as effect on body weight at 10 mg/kg/day, po formulated into HFD administered for 21 days measured during compound dosing; format: organism-based; conditions: in vivo, 504 h
[4] = Toxicity in C57BL/6 mouse model of streptozotocin-induced nonalcoholic steatohepatitis assessed as effect on liver weight at 10 mg/kg/day, po formulated into HFD administered for 21 days measured during compound dosing; format: organism-based; conditions: in vivo, 504 h
[5] = tested on: Mus musculus; test: Anti-hepatosteatosis activity in C57BL/6 mouse model of streptozotocin-induced nonalcoholic steatohepatitis assessed as reduction in liver triglyceride level at 10 mg/kg/day, po administered for 21 days formulated into HFD measured post-last dose by triglyceride E test based assay; format: functional, organism-based
[6] = Toxicity in C57BL/6 mouse model of streptozotocin-induced nonalcoholic steatohepatitis assessed as increase in plasma cholesterol level at 25 mg/kg/day, po formulated into HFD administered for 21 days measured post last dose by […] reagent based colorimetric method; format: organism-based; conditions: in vivo, 504 h
How it was run: (§2)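 Cholesterol was measured in day-21 nonfasting plasma of STAM male mice on 25 mg kg−1 d−1 drug in high-fat diet. The colorimetric assay used Infinity cholesterol reagent at 37 °C for 5–20 min, reading absorbance at 500 nm minus 660 nm background. Values were interpolated from a cholesterol standard curve. n = 8; Kruskal–Wallis test.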

[7] = tested on: Mus musculus; test: Anti-hepatosteatosis activity in C57BL/6 mouse model of streptozotocin-induced nonalcoholic steatohepatitis assessed as reduction in ALT level at 10 mg/kg/day, po administered for 21 days formulated into HFD measured post-last dose; format: functional, organism-based
[8] = Toxicity in C57BL/6 mouse model of streptozotocin-induced nonalcoholic steatohepatitis assessed as change in plasma AST level at 10 mg/kg/day, po formulated into HFD administered for 21 days measured post last dose; format: organism-based; conditions: in vivo, 504 h
[9] = Induction of mitochondrial uncoupling in rat L6 cells assessed as increase in oxygen consumption rate incubated for 90 mins by Seahorse XF analyzer based assay; format: mitochondria, Mitochondria
[10] = Toxicity in C57BL/6 mouse assessed as increase in body temperature at 5 to 50 mg/kg, po measured upto 4 hrs by rectal probe thermometry; format: organism-based; conditions: in vivo
How it was run: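 Male C57BL/6 mice received a single oral gavage of vehicle or compound at 5, 20 or 50 mg/kg. The vehicle was methylcellulose, Tween 80 and DMSO. Core body temperature was taken with a rectal probe thermometer at set time points. n = 3; two-way repeated measures ANOVA.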

[11] = Cmax in C57BL/6 mouse at 10 mg/kg, po administered via gavage by LC/MS-MS analysis; format: ADME, organism-based; set-up: dose 10 mg/kg, route oral; conditions: in vivo
How it was run: (§3)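 Male C57BL/6 mice aged 9–12 weeks received a single 10 mg/kg oral gavage bolus. The vehicle was methylcellulose 90–91%, Tween 80 2–3% and DMSO 6–8% (v/v). Tail-tip blood was drawn into heparinized capillaries and spun at 2000g for 10 min. Plasma was extracted with acetonitrile:methanol (9:1) and quantified by LC–MS/MS against spiked plasma standards (1–100 ng). n = 3.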

[12] = Half life in C57BL/6 mouse at 10 mg/kg, po administered via gavage by LC/MS-MS analysis; format: ADME, organism-based; conditions: in vivo; how it was run: as §3
[13] = Drug distribution in C57BL/6 mouse liver at 10 mg/kg, po administered via gavage measured after 1 hr by LC/MS-MS analysis; format: ADME, organism-based; conditions: read-out: Drug uptake
How it was run: (§4)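 Male C57BL/6 mice received a single 10 mg/kg oral gavage and were euthanized by cervical dislocation at 1 h. Tissues were rinsed in PBS, snap-frozen, pulverized in liquid nitrogen and homogenized, then spun at 10 000g for 10 min. Supernatants were extracted with acetonitrile:methanol (9:1) and quantified by LC–MS/MS against spiked standards. n = 3.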

[14] = Drug distribution in C57BL/6 mouse kidney at 10 mg/kg, po administered via gavage measured after 1 hr by LC/MS-MS analysis; format: ADME, organism-based; conditions: read-out: Drug uptake; how it was run: as §4
[15] = Solubility of compound in PBS at pH 7.4; format: physicochemical; conditions: buffer
[16] = molecular target: Voltage-gated inwardly rectifying potassium channel KCNH2 (Homo sapiens, UniProt Q12809); test: Inhibition of human ERG by Qpatch method
[17] = Toxicity in C57BL/6 mouse model of streptozotocin-induced nonalcoholic steatohepatitis assessed as effect on food consumption per cage at 25 mg/kg/day, po formulated into HFD administered for 21 days measured during compound dosing (reference value: 318 +/- 13 g); format: organism-based; conditions: in vivo, 504 h
[18] = tested on: Mus musculus; test: as §1, with “25” for “10”; format: functional
[19] = tested on: Mus musculus; test: Anti-hepatosteatosis activity in C57BL/6 mouse model of streptozotocin-induced nonalcoholic steatohepatitis assessed as reduction in steatosis score at 25 mg/kg/day, po administered for 21 days formulated into HFD measured post-last dose by […] based histopathological analysis; format: functional, organism-based
How it was run: (§5)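 Liver tissue came from STAM male mice fed drug-containing high-fat diet at 25 mg kg−1 d−1 for 21 days from 6 weeks of age. Pieces of the left lateral lobe were Bouin-fixed and paraffin-embedded, then H&E-stained. A pathologist scored steatosis, inflammation and ballooning using the Kleiner NAFLD activity score criteria. n = 8 per group; Kruskal–Wallis test.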

[20] = tested on: Mus musculus; test: Anti-hepatosteatosis activity in C57BL/6 mouse model of streptozotocin-induced nonalcoholic steatohepatitis assessed as reduction in inflammation score at 25 mg/kg/day, po administered for 21 days formulated into HFD measured post-last dose by […] based histopathological analysis; format: functional, organism-based; how it was run: as §5
[21] = tested on: Mus musculus; test: Anti-hepatosteatosis activity in C57BL/6 mouse model of streptozotocin-induced nonalcoholic steatohepatitis assessed as reduction in ballooning score at 25 mg/kg/day, po administered for 21 days formulated into HFD measured post-last dose by […] based histopathological analysis; format: functional, organism-based; how it was run: as §5
[22] = Toxicity in C57BL/6 mouse model of streptozotocin-induced nonalcoholic steatohepatitis assessed as effect on body weight at 25 mg/kg/day, po formulated into HFD administered for 21 days measured during compound dosing; format: organism-based; conditions: in vivo, 504 h
How it was run: (§6)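 STAM male mice received the compound premixed in high-fat diet for 21 days from 6 weeks of age, at 25 mg kg−1 d−1. Body weight was recorded, and livers were weighed after sacrifice at 9 weeks of age. n = 8 per group; Kruskal–Wallis test.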

[23] = Toxicity in C57BL/6 mouse model of streptozotocin-induced nonalcoholic steatohepatitis assessed as effect on liver weight at 25 mg/kg/day, po formulated into HFD administered for 21 days measured during compound dosing; format: organism-based; conditions: in vivo, 504 h; how it was run: as §6
[24] = tested on: Mus musculus; test: Anti-hepatosteatosis activity in C57BL/6 mouse model of streptozotocin-induced nonalcoholic steatohepatitis assessed as reduction in liver triglyceride level at 25 mg/kg/day, po administered for 21 days formulated into HFD measured post-last dose by triglyceride E test based assay; format: functional, organism-based
How it was run: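 STAM male mice received 25 mg kg−1 d−1 in high-fat diet for 21 days and were killed at 9 weeks of age. The right liver lobe was snap-frozen. Total lipids were extracted by Folch's method, with homogenization in chloroform–methanol (2:1, v/v) and overnight incubation at room temperature. n = 8 per group; one-way ANOVA.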

[25] = Toxicity in C57BL/6 mouse model of streptozotocin-induced nonalcoholic steatohepatitis assessed as effect on plasma triglyceride level at 25 mg/kg/day, po formulated into HFD administered for 21 days measured post last dose by GPO reagent based colorimetric method; format: organism-based; conditions: in vivo, 504 h
How it was run: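 Plasma triglyceride was measured in day-21 nonfasting plasma from STAM male mice given 25 mg kg−1 d−1 in high-fat diet. Samples were incubated with GPO reagent at 37 °C for 5–20 min until absorbance at 500 nm stabilized. Values were interpolated from a glycerol standard curve. n = 8; Kruskal–Wallis test.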

[26] = Toxicity in C57BL/6 mouse model of streptozotocin-induced nonalcoholic steatohepatitis assessed as effect on plasma cholesterol level at 25 mg/kg/day, po formulated into HFD administered for 21 days measured post last dose by […] reagent based colorimetric method; format: organism-based; conditions: in vivo, 504 h; how it was run: as §2
[27] = Toxicity in C57BL/6 mouse model of streptozotocin-induced nonalcoholic steatohepatitis assessed as effect on plasma glucose level at 25 mg/kg/day, po formulated into HFD administered for 21 days measured post last dose by […]; format: organism-based; conditions: in vivo, 504 h
How it was run: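 Nonfasting whole-blood glucose was read with a glucose meter at sacrifice (day 21) in STAM male mice dosed at 25 mg kg−1 d−1 via high-fat diet. Readings above 900 mg/dL were recorded as 900 mg/dL. n = 8; one-way ANOVA.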

[28] = tested on: Mus musculus; test: Anti-hepatosteatosis activity in C57BL/6 mouse model of streptozotocin-induced nonalcoholic steatohepatitis assessed as reduction in ALT level at 25 mg/kg/day, po administered for 21 days formulated into HFD measured post-last dose; format: functional, organism-based
How it was run: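 STAM male mice were dosed with compound premixed into high-fat diet (57 kcal % fat) from 6 weeks of age for 21 days, at 25 mg kg−1 d−1. They were sacrificed at 9 weeks of age by cardiac puncture under isoflurane. Nonfasting heparinized blood was spun at 1000g for 15 min at 4 °C, and plasma ALT was read on a dry-chemistry analyzer. n = 8 male mice per group; mean ± SEM.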

[29] = Toxicity in C57BL/6 mouse model of streptozotocin-induced nonalcoholic steatohepatitis assessed as change in plasma AST level at 25 mg/kg/day, po formulated into HFD administered for 21 days measured post last dose; format: organism-based; conditions: in vivo, 504 h
How it was run: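 Plasma was taken at day 21 from STAM mice fed drug in high-fat diet at 25 mg kg−1 d−1. AST activity was read with Infinity AST reagent at 37 °C, measuring absorbance at 340 nm every minute for 20 min. U/L was calculated from ΔA/min times a factor based on the NADH molar absorption coefficient, sample volume and path length. n = 8; one-way ANOVA.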

Chain of Voltage-gated inwardly rectifying potassium channel KCNH2 (Q12809 whole entry): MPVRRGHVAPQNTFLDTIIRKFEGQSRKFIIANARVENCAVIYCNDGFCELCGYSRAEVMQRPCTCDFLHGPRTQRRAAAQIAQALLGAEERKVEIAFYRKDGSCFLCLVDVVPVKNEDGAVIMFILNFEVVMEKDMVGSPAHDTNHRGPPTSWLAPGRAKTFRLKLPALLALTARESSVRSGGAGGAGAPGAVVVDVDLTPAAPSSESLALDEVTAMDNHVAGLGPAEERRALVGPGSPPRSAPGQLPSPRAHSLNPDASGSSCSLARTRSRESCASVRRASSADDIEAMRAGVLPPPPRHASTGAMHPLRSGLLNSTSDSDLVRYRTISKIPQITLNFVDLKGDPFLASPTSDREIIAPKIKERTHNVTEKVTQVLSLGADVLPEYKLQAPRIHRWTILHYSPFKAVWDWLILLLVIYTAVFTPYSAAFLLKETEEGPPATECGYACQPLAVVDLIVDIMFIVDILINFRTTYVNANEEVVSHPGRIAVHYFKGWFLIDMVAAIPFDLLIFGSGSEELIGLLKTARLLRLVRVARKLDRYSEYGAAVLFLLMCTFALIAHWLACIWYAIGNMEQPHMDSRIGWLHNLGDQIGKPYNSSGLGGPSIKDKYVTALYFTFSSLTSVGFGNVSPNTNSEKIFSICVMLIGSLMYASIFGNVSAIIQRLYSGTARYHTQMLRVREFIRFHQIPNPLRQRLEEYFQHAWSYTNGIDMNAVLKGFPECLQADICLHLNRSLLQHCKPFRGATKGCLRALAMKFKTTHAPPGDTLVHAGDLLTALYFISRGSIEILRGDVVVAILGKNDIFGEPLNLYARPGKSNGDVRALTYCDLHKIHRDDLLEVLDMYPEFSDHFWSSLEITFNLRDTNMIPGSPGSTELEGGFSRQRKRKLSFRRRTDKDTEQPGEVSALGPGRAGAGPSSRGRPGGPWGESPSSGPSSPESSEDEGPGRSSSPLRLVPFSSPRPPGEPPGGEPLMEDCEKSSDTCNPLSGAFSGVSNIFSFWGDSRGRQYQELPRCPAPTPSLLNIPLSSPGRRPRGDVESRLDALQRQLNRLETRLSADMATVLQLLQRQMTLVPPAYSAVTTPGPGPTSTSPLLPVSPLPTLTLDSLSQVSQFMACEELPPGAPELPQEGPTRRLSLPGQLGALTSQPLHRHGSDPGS

CCCc1nc2c(C)cc(-c3nc4ccccc4n3C)cc2n1Cc1ccc(-c2ccccc2C(=O)O)cc1
Activity [1]: 9% | Activity [2]: 0.6% | Activity [3]: Toxic | Activity [4]: Toxic | Activity [5]: Active | Activity [6]: Toxic | Activity [7]: Active | Activity [8]: Non-Toxic

Oc1nc2nonc2nc1Nc1ccc(OC(F)(F)F)cc1
EC50 [9]: 4.3 µM | Activity [10]: Non-Toxic | Cmax [11]: 80.9 µM | half-life [12]: 342 min | concentration at 1 h [13]: 15800 ng/g | concentration at 1 h [14]: 9200 ng/g | solubility [15]: > 500 µM | inhibition (INH) [16]: Not Active | Activity [17]: 331 g | Activity [18]: 0.62% | Activity [19]: Active | Activity [20]: Active | Activity [21]: Active | Activity [22]: Non-Toxic | Activity [23]: Non-Toxic | Activity [24]: Active | Activity [25]: Non-Toxic | Activity [26]: Non-Toxic | Activity [27]: Non-Toxic | Activity [28]: Active | Activity [29]: Non-Toxic
